Usually IC50 stands for the point on the concentration scale where inhibition reaches its midpoint. Lower therefore signals greater potency in that assay.

In data set [1] the test system is Staphylococcus aureus. Put plainly: Antibacterial activity against Staphylococcus aureus Mu50 infected Balb/c mouse assessed as reduction of bacterial survival in kidney at 5.2 mg, ip bid administered for 4.5 days followed by bacterial infection measured after 5 days. In kind it is functional.
For data set [2], the system named is Staphylococcus aureus. Put plainly: Sensitization of Staphylococcus aureus USA300 LAC to immune clearance in human whole blood assessed as bacterial survival at 1 uM measured after 24 hrs (reference value: 12.2%). It is filed as functional.
Data set [3] relates to Rattus norvegicus. Put plainly: Dose normalized AUC (0 to infinity) in Sprague-Dawley rat at 5 mg/kg, iv administered as single dose. In kind it is ADME, organism-based. The settings on record: in vivo. Put shortly: (§1)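 Male SD rats, 3 per group, single iv 5 mg/kg or oral 10 mg/kg. Blood sampled 0.083 (iv only), 0.25, 0.5, 1, 2, 4, 6, 8, 24 h postdose; plasma separated at 4 °C, stored −80 °C, analysed within 1 week. Parameters from plasma concentration-time data; F from dose-normalized AUC, oral vs iv.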

For data set [4], the system named is Staphylococcus aureus. As to the kind of experiment: Sensitization of methicillin-resistant Staphylococcus aureus Mu50 to H2O2 assessed as bacterial survival at 1 uM measured after 24 hrs (reference value: 25.3%). In kind it is functional. Conditions: Mu50, 24 h.
Data set [5] has as its system Staphylococcus aureus. As to the kind of experiment: Inhibition of staphyloxanthin pigment formation in methicillin-resistant Staphylococcus aureus Mu50 after 48 hrs by spectrophotometric method. In kind it is functional, organism-based. The settings on record: Mu50, 48 h. Put shortly:
(§2)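 MRSA grown in 4 mL TSB with 40 µL compound (2-fold serial dilutions from 20 mM DMSO stock) at 37 °C for 48 h, triplicate. Cells washed twice in PBS, pigment extracted with methanol, OD450 measured; IC50 from dose-response fit.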

In data set [6] the test system is Staphylococcus aureus. As to the kind of experiment: Sensitization of methicillin-resistant Staphylococcus aureus USA400 MW2 to H2O2 assessed as reduction in bacterial survival at 1 uM measured after 24 hrs relative to control. It is filed as functional. Put shortly: (§3)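 Strains grown 24 h in TSB with or without inhibitor, washed twice in PBS, then diluted to 4 × 10^6 CFU per 250 µL reaction. H2O2 added to a final 1.5%. Tubes sealed and held 30 min at 37 °C. Reaction stopped with 1000 U/mL catalase. Survivors counted as CFU by serial dilution on TSA plates and compared with untreated (mock) bacteria.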

The subject of data set [7] is Staphylococcus aureus. As to the kind of experiment: Suppression in growth of Staphylococcus aureus Newman at 0.2 mM measured after overnight incubation by spectrophotometric method. The settings on record: in vitro, 200 µM. It is filed as organism-based. Put shortly:
(§4)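 Compound from 20 mM DMSO stock diluted in TSB to final 0.2 or 0.05 mM; DMSO growth controls; paraffin overlay. Overnight cultures inoculated to final OD600 ≈ 0.05; incubated at 37 °C overnight with OD600 read every 30 min.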

Data set [8] concerns Staphylococcus aureus. Put plainly: Inhibition of staphyloxanthin pigment formation in Staphylococcus aureus Newman after 48 hrs by spectrophotometric method. In kind it is functional, organism-based. Put shortly: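 Compounds as 20 mM DMSO stocks, serial 2-fold dilutions in DMSO; 40 µL added to 4 mL TSB culture, 37 °C for 48 h, in triplicate. Cells washed twice with PBS, pigment extracted with methanol, OD450 measured; IC50 from dose-response curve fit of OD data.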

In data set [9] the test system is Staphylococcus aureus. Put plainly: Antibacterial activity against Staphylococcus aureus USA400 MW2 infected Balb/c mouse assessed as reduction of bacterial survival in liver at 1.3 mg, ip bid administered for 4.5 days followed by bacterial infection measured after 5 days. It is filed as functional. Put shortly: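 Female BALB/c mice, 6–8 weeks. Compound in sterile water ip once and every 12 h for 108 h, total 50 or 200 mg/kg; water controls. Infected 12 h after first dose with 4 × 10^7 CFU USA400 MW2 (100 µL). Killed 5 days post infection; liver or kidney CFU counted on TSA after homogenising in PBS/0.1% Triton X-100. n = 13; two-tailed Mann-Whitney.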

Data set [10] has as its system Staphylococcus aureus. Put plainly: Sensitization of methicillin-resistant Staphylococcus aureus Mu50 to H2O2 assessed as reduction in bacterial survival at 1 uM measured after 24 hrs relative to control. In kind it is functional. In a few lines:
as §3

Data set [11] has as its system Staphylococcus aureus. Put plainly: Suppression in survival of Staphylococcus aureus Newman at 0.2 mM measured after overnight incubation by spectrophotometric method. In kind it is ADME, organism-based. The settings on record: 200 µM. Put shortly:
as §4

For data set [12], the system named is Trichophyton verrucosum. Put plainly: Antifungal activity against Trichophyton verrucosum measured after 7 days by serial dilution method. In kind it is functional. Put shortly:
(§5)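 Broth serial dilution MIC per NCCLS in RPMI 1640 buffered with 0.165 M MOPS; compounds in DMSO diluted in medium. Dermatophytes incubated at 28 °C, read at 7 days. MIC taken as lowest concentration giving ≥80% growth inhibition versus control (turbidity).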

Data set [13] is described as follows: Terminal half life in Sprague-Dawley rat at 5 mg/kg, iv administered as single dose. In kind it is ADME, organism-based. The settings on record: in vivo, read-out: beta t1/2 (converted). In a few lines:
as §1

The test system of data set [14] is Nannizzia gypsea. Put plainly: Antifungal activity against Microsporum gypseum measured after 7 days by serial dilution method. It is filed as functional. In a few lines:
as §5

Data set [15] concerns Staphylococcus aureus. Put plainly: Sensitization of Staphylococcus aureus Newman to immune clearance in human whole blood assessed as bacterial survival at 1 uM measured after 24 hrs (reference value: 26.7%). It is filed as functional.
The subject of data set [16] is Staphylococcus aureus. As to the kind of experiment: Antibacterial activity against Staphylococcus aureus Newman infected Balb/c mouse assessed as reduction of bacterial survival in kidney at 5.2 mg, ip bid administered for 4.5 days followed by bacterial infection measured after 5 days. It is filed as functional. Put shortly: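 Female BALB/c mice, 6–8 weeks, dosed ip with compound in sterile water once and every 12 h for 108 h; water vehicle controls. Challenged 12 h after first dose with 1 × 10^7 CFU Newman by retro-orbital injection. Kidneys and hearts homogenised in PBS/0.1% Triton X-100 and plated on TSA for CFU. n = 13 mice; two-tailed Mann-Whitney.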

Data set [17] is described as follows: Volume of distribution at steady state in Sprague-Dawley rat at 5 mg/kg, iv administered as single dose. Conditions: in vivo, read-out: Vdss. In kind it is ADME, organism-based. In a few lines:
as §1

Data set [18] concerns Staphylococcus aureus. Put plainly: Suppression in survival of methicillin-resistant Staphylococcus aureus USA400 MW2 at 0.05 mM measured after overnight incubation by spectrophotometric method. The settings on record: 50 µM. It is filed as ADME, organism-based. In a few lines:
as §4

Data set [19] has as its system Staphylococcus aureus. Put plainly: Suppression in growth of methicillin-resistant Staphylococcus aureus USA300 LAC at 0.2 mM measured after overnight incubation by spectrophotometric method. It is filed as organism-based. The settings on record: 200 µM. In a few lines: as §4
Data set [20] relates to Staphylococcus aureus. Put plainly: Sensitization of methicillin-resistant Staphylococcus aureus USA400 MW2 to H2O2 assessed as bacterial survival at 1 uM measured after 24 hrs (reference value: 11.7%). In kind it is functional. The settings on record: MW2, 24 h.
A short description of data set [21]: Cytotoxicity against HMEC1 measure after 72 hrs by SRB assay. The settings on record: Homo sapiens, HMEC-1, 72 h. For orientation: In SRB staining, fixed cells bind dye roughly in proportion to their protein.
For data set [22], the system named is Staphylococcus aureus. As to the kind of experiment: Antibacterial activity against Staphylococcus aureus Mu50 infected Balb/c mouse assessed as reduction of bacterial survival in liver at 1.3 mg, ip bid administered for 4.5 days followed by bacterial infection measured after 5 days. It is filed as functional.
The test system of data set [23] is Staphylococcus aureus. Put plainly: Inhibition of staphyloxanthin pigment formation in methicillin-resistant Staphylococcus aureus USA400 MW2 after 48 hrs by spectrophotometric method. In kind it is functional, organism-based. The settings on record: MW2, 48 h. Put shortly:
as §2

Regarding `CN(C/C=C/c1ccc(C(F)(F)F)cc1)Cc1cccc2ccoc12.Cl`, the Activity in [1] is on record as 1.11 deltalog10CFU; in data set [7], “Non-toxic”; in [9], 0.71 deltalog10CFU; in data set [11], “Non-toxic”; in data set [16] it was 0.85 deltalog10CFU; in data set [18], “Non-toxic”. Further, the Activity result in [19] is listed as “Non-toxic”; in data set [22], 2.94 deltalog10CFU. For the same molecule, the survival at 1 µM in [2] came out at 1.2%; in data set [4], 4.3%; in data set [15] it was 0.8%; in [20], 0.6%. The AUC/dose in [3] was 1299.47 ng/mL.hr/(mg/kg). The IC50 was 0.38 nM in data set [5], 3.93 nM in [8], 67100 nM in data set [21] and 5.45 nM in [23]. Further, the “fold change (FC)” value is on record as 20 in [6] and 6 in data set [10]. Further, the “MIC80 (lowest concentration giving ≥80% growth inhibition)” value in data set [12] is over 64 µg/mL; in [14], 32 µg/mL. Also, the half-life in [13] is 8.23 h. Also, in [17], the Vd worked out at 10.7 L/kg.

The values are drawn from ChEMBL document CHEMBL3813689, “Discovery of Potent Benzofuran-Derived Diapophytoene Desaturase (CrtN) Inhibitors with Enhanced Oral Bioavailability for the Treatment of Methicillin-Resistant Staphylococcus aureus (MRSA) Infections” (J Med Chem, 2016).
